The values below come from ChEMBL document CHEMBL1123415, “Benzo[a]carbazole derivatives. Synthesis, estrogen receptor binding affinities, and mammary tumor inhibiting activity” (1986).

For test [1], the target named is Estrogen receptor (Bos taurus) (UniProt Q9XSB5+P49884). The experiment in a line: Evaluated for relative binding affinity (RBA) for calf uterine estrogen receptor. The format is protein assay. The gist of the method: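 Calf uterine cytosol (105000g supernatant; final protein 3 mg/mL) in Tris-EDTA-azide buffer pH 7.5. Incubated with 5 nM [³H]estradiol and competitor (10⁻⁹–10⁻⁴ M) for 18 h at 4 °C. Free ligand removed with dextran-coated charcoal, bound counted by scintillation. Nonspecific binding measured with 5 μM estradiol. RBA = estradiol/competitor molar ratio at 50% displacement ×100.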

For test [2], the target named is T1, Estrogen receptor (Mus musculus) (UniProt O08537+P19785). The experiment in a line: Uterotrophic activity in mice as uterus dry weight (mg)/body weight (g) *100 at 0.2 ug. The class given is functional, tissue-based. The essentials:
(§1)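 Immature 19-day-old female NMRI mice, 10 per group. Compound in olive oil injected sc on 3 consecutive days, dose per animal; vehicle-only controls, estrone as reference. Killed 24 h after last injection. Uteri fixed in Bouin solution, dried at 100 °C for 24 h. Value = uterine dry weight (mg)/body weight (g) ×100, mean of 10 animals ± SD.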

Test [3] deals with T1, Estrogen receptor (Mus musculus). The experiment in a line: Uterotrophic activity in mice as uterus dry weight (mg)/body weight (g) *100 at 1 ug. The format is functional, tissue-based. The essentials:
as §1

Test [4] has the same target. The experiment in a line: Uterotrophic activity in mice as uterus dry weight (mg)/body weight (g) *100 at 25 ug. The class given is functional, tissue-based. The essentials:
as §1

For test [5] the target is unchanged. Put plainly: Uterotrophic activity in mice as uterus dry weight (mg)/body weight (g) *100 at 5 ug. The format is functional, tissue-based. The gist of the method: as §1
Test [6] has the same target. The experiment in a line: Uterotrophic activity in mice as uterus dry weight (mg)/body weight (g) *100 at 125 ug. The format is functional, tissue-based. The essentials:
as §1

For test [7], the species on record is Rattus norvegicus. Put plainly: Change in DMBA-induced mammary tumor area in rats after 28 day therapy at 4 mg dose (experiment-1). The format is functional. The essentials: (§2)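 Female Sprague–Dawley rats given a single 20 mg DMBA dose by gavage in 1 mL olive oil at 50 days old. Randomized once tumor area per animal exceeded 140 mm². Compound given sc in olive oil (1 mL/kg), dose per kg, once daily Monday–Thursday, double dose Friday. Tumor area from caliper measurement of two perpendicular axes, twice weekly. Significance by Wilcoxon–Mann–Whitney U test.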

The species named for test [8] is Rattus norvegicus. Put plainly: Change in DMBA-induced mammary tumor area in rats after 28 day therapy at 1 mg dose (experiment-1). The class given is functional. The essentials: as §2
The species named for test [9] is Rattus norvegicus. The experiment in a line: Complete remission of DMBA-induced mammary tumors in rats at 1 mg dose. The format is functional. The essentials: as §2
The species named for test [10] is Rattus norvegicus. Put plainly: Partial remission of DMBA-induced mammary tumors in rats at 1 mg dose. The class given is functional. The essentials: as §2
The species named for test [11] is Rattus norvegicus. The experiment in a line: Complete remission of DMBA-induced mammary tumors in rats at 4 mg dose. The format is functional. The essentials:
as §2

Test [12] is filed under the species Rattus norvegicus. The experiment in a line: Partial remission of DMBA-induced mammary tumors in rats at 4 mg dose. The class given is functional. The gist of the method: as §2
The species entered for test [13] is Rattus norvegicus. The experiment in a line: Percentage progressive DMBA-induced mammary tumors in rats at 1 mg dose (experiment-1). The format is functional. The essentials:
as §2

The species entered for test [14] is Rattus norvegicus. The experiment in a line: Percentage static unchanged DMBA-induced mammary tumors in rats at 1 mg dose (experiment-1). The format is functional. The gist of the method: as §2
For test [15], the species on record is Rattus norvegicus. Put plainly: Percentage progressive DMBA-induced mammary tumors in rats at 4 mg dose (experiment-1). The format is functional. The essentials:
as §2

The species entered for test [16] is Rattus norvegicus. The experiment in a line: Percentage static unchanged DMBA-induced mammary tumors in rats at 4 mg dose (experiment-1). The format is functional. The essentials: as §2
The species named for test [17] is Rattus norvegicus. The experiment in a line: Final tumor number in DMBA-induced tumor bearing rats at 1 mg dose (experiment-1). The class given is functional. The essentials: as §2
For test [18], the species on record is Rattus norvegicus. Put plainly: Final tumor number in DMBA-induced tumor bearing rats at 4 mg dose (experiment-1). The format is functional. The essentials:
as §2

The species named for test [19] is Rattus norvegicus. The experiment in a line: Initial tumor number in DMBA-induced tumor bearing rats at 1 mg dose (experiment-1). The format is functional. The gist of the method: as §2
The species named for test [20] is Rattus norvegicus. The experiment in a line: Initial tumor number in DMBA-induced tumor bearing rats at 4 mg dose (experiment-1). The class given is functional. The essentials:
as §2

Test [21] concerns MCF7. The experiment in a line: Inhibition of [3H]thymidine incorporation into hormone sensitive MCF-7 human breast cancer cells at 10e-5 M. The class given is functional. The essentials:
(§3)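 MCF-7 cells kept two weeks in medium with 5% charcoal-treated calf serum, 37 °C, 5% CO₂. About 2×10⁴ cells per well; compound added next day in 0.1% ethanol, ethanol-only controls, medium changed on day 4. Cells counted on day 7 by Coulter counter; [³H]thymidine 1 μCi/well for 2 h. Mean of six dishes.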

The test system of test [22] is MCF7. The experiment in a line: Inhibition of [3H]thymidine incorporation into hormone sensitive MCF-7 human breast cancer cells at 10e-6 M. The format is functional. The essentials:
as §3
(Dividing cells build labelled thymidine or BrdU into new DNA.)

Test [23] relates to MCF7. Put plainly: Reduction of cell number of hormone sensitive MCF-7 human breast cancer cells at 10e-5 M.
In test [24] the test system is MCF7. The experiment in a line: Reduction of cell number of hormone sensitive MCF-7 human breast cancer cells at 10e-6 M.
Test [25] addresses T1, Estrogen receptor (Mus musculus). Conditions: Uterus.
For test [26] the target is unchanged. Conditions: Uterus. The source holds these as a separate data set.
For test [27] the target is unchanged. Conditions: Uterus. The source holds these as a separate data set.
For test [28] the target is unchanged. The note with it: Uterus. This is another data set of the same source.

Where only a bound is given, the exact number is not on record here.

T1 sequence (O08537 whole entry, looked up): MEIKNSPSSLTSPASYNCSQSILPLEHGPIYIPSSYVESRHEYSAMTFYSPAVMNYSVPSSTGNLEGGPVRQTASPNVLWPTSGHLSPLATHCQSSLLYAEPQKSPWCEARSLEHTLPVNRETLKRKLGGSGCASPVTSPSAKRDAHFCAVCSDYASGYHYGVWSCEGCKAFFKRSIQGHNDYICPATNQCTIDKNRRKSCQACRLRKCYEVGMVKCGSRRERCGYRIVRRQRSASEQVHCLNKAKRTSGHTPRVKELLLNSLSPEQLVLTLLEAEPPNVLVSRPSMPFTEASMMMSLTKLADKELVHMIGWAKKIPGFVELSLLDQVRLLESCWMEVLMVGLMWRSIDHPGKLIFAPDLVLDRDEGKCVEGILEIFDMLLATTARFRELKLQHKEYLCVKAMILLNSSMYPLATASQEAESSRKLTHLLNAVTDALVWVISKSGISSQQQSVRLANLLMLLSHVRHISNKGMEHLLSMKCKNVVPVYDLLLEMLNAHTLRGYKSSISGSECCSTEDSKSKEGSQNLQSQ
T1 sequence (P19785 whole entry, looked up): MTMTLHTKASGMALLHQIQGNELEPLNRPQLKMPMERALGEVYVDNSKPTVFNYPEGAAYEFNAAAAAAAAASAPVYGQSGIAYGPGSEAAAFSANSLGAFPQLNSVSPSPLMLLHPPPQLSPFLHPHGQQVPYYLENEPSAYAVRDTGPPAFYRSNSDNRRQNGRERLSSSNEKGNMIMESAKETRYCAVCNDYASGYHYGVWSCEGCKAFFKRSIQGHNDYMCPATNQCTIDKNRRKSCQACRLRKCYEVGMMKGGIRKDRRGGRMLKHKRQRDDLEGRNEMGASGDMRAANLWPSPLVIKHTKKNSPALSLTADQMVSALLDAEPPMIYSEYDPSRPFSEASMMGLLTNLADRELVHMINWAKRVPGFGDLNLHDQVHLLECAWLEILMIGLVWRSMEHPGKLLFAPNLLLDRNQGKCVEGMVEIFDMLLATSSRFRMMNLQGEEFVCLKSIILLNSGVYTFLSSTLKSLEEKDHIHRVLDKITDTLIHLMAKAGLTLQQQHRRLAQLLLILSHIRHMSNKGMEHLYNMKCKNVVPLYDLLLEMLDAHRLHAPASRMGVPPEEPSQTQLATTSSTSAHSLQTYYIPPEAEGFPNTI

In test [1], `CCn1c2c(c3cc(O)ccc31)CCc1ccc(O)cc1-2` gave a relative binding affinity (RBA) of 0.7.
The same measure, in the same setting: in the case of `CCn1c2c(c3ccccc31)CCc1cc(O)ccc1-2` it was 1.8.
For `CCn1c2cc(OC(C)=O)ccc2c2ccc3cc(OC(C)=O)ccc3c21`, the Effect in test [2] was 21.6; in test [3], 28.5; in test [4] it was 38.7; in [5], 38.5; in test [6] it was 46.
As to `CCn1c2c(c3ccc(O)cc31)CCc1ccccc1-2`, the relative binding affinity (RBA) in test [1] was determined as 0.8.
On the same count and under the same terms, under `CCn1c2ccc(O)cc2c2ccc3ccccc3c21` stands under 0.01.
Take `CCn1c2c(c3cc(OC(C)=O)ccc31)CCc1cc(OC(C)=O)ccc1-2`: the Effect in test [2] is 15.3; in test [3] it was 19.6; in [4] it was 23.6; in test [5] it was 18.4; in [6], 25.4; in test [9], 9%. Besides, the Effect was 7% in [10]; 10% in test [11]; 6% in [12]; 49% in test [13]; 35% in test [14]; 61% in test [15]. The same molecule gave an Effect in test [16] of 23%. In addition, the entries for the “Change in tumor area” value in test [7] and in [8] were 230% and 179%, respectively. Besides, the “No. of new tumors” value in [17] turned out to be 21; in [18], 24. Besides, the figures for the No. of tumors in test [19] and in test [20] were 22 and 24, respectively.
For `CCn1c2ccc(O)cc2c2ccc3cc(O)ccc3c21`, the relative binding affinity (RBA) in test [1] is 6.5. The Activity in test [21] amounted to 1040; in test [22], 26460. Moreover, the figures for the cell number in test [23] and in test [24] were 5200 and 24100, respectively.
Turning to `CCn1c2ccccc2c2ccc3cc(O)ccc3c21`, the relative binding affinity (RBA) in test [1] came to 0.33.
On the same count and under the same terms, in the case of `CCn1c2cc(O)ccc2c2ccc3c(O)cccc3c21` it was 0.65; in that of `CCn1c2cc(O)ccc2c2ccc3ccccc3c21`, 0.01; in that of `CCn1c2c(c3ccc(O)cc31)CCc1cc(O)ccc1-2`, 30.
The same measure, in the same setting: in the case of `CCn1c2c(c3ccc(O)cc31)CCc1ccc(O)cc1-2` it was 9.7; in that of `CCn1c2c(c3ccc(O)cc31)CCc1c(O)cccc1-2`, 1.3; in that of `CCn1c2c(c3cc(O)ccc31)CCc1c(O)cccc1-2`, 1.9.
For the molecule `C[C@]12CC[C@@H]3c4ccc(O)cc4CC[C@H]3[C@@H]1CCC2=O`, the Effect in test [25] was found to be 48.6; in test [26], 46.9; in test [27], 42.5; in test [28] it was 46.9.
